Test results from paper PMC4410974 (Clinical cancer research : an official journal of the …, 2012).

How the values were obtained:
[1] = Tumor response by RECIST 1.0; format: in vivo, human
[2] = Sirolimus whole blood pharmacokinetics; format: in vivo, human; conditions: for AUC(0-inf) / Cmax / half-life / AUC / Tmax: human, whole blood, oral; for AUC: AUC [SD]; for Tmax: Tmax [SD]
Method in brief: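 Advanced-cancer patients received oral sirolimus once weekly as 1 mg tablets. Week 1 was sirolimus alone. From week 2, ketoconazole was added: 200 mg bid on day 1, then 200 mg daily for 3 days. Whole blood was sampled predose and at 0.25, 0.5, 1, 2, 4, 8, 24 and 48 h in weeks 1–2, and predose in week 3. Analysis was noncompartmental. Cohort doses were re-estimated toward the target AUC assuming dose–AUC linearity.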

[3] = 30 mg, sirolimus alone study, 4 hours apart (total 60 mg), N=5, mean
[4] = 30 mg, sirolimus alone study, 24 hours apart (total 60 mg), N=3, mean
[5] = 45 mg, sirolimus alone study, 24 hours apart (total 90 mg), N=2, mean

## CO[C@H]1C[C@@H]2CC[C@@H](C)[C@@](O)(O2)C(=O)C(=O)N2CCCC[C@H]2C(=O)O[C@H]([C@H](C)C[C@@H]2CC[C@@H](O)[C@H](OC)C2)CC(=O)[C@H](C)/C=C(\C)[C@@H](O)[C@@H](OC)C(=O)[C@H](C)C[C@H](C)/C=C/C=C/C=C/1C [Sirolimus]
[1]; collective studies, patient with epithelioid hemangioendothelioma with hepatic metastases
  Partial response: One partial response
[1]; per study
  Stable disease, number of subjects: 16
  Stable disease, percent of subjects: 40%
[2]; 1 mg, sirolimus 1 mg, with ketoconazole, n=6
  AUC(0-inf): 935 ng·h/mL
[2]; 1 mg, sirolimus 1 mg, without ketoconazole, n=6
  AUC(0-inf): 186 ng·h/mL
[2]; 1 mg, Cmax, sirolimus 1 mg, with ketoconazole, n=6
  Cmax: 25.4 ng/mL
[2]; 1 mg, Cmax, sirolimus 1 mg, without ketoconazole, n=6
  Cmax: 5.4 ng/mL
[2]; 1 mg, T1/2, sirolimus 1 mg, without ketoconazole, n=6
  half-life: 82 h
[2]; 2 mg, sirolimus 2 mg, with ketoconazole, n=6
  AUC(0-inf): 1350 ng·h/mL
[2]; 2 mg, sirolimus 2 mg, without ketoconazole, n=6
  AUC(0-inf): 271 ng·h/mL
[2]; 3 mg, sirolimus 3 mg, with ketoconazole, n=6
  AUC(0-inf): 2450 ng·h/mL
[2]; 3 mg, sirolimus 3 mg, without ketoconazole, n=6
  AUC(0-inf): 400 ng·h/mL
[2]; 3 mg, Cmax, sirolimus 3 mg, with ketoconazole, n=6
  Cmax: 49.2 ng/mL
[2]; 3 mg, T1/2, sirolimus 3 mg, with ketoconazole, n=6
  half-life: 84 h
[2]; 3 mg, T1/2, sirolimus 3 mg, without ketoconazole, n=6
  half-life: 35 h
[2]; 4 mg, sirolimus 4 mg, with ketoconazole, n=6
  AUC(0-inf): 2900 ng·h/mL
[2]; 4 mg, sirolimus 4 mg, without ketoconazole, n=6
  AUC(0-inf): 456 ng·h/mL
[2]; 4 mg, Cmax, sirolimus 4 mg, with ketoconazole, n=6
  Cmax: 66.8 ng/mL
[2]; 4 mg, Cmax, sirolimus 4 mg, without ketoconazole, n=6
  Cmax: 21.3 ng/mL
[2]; 4 mg, T1/2, sirolimus 4 mg, without ketoconazole, n=6
  half-life: 36 h
[2]; 5 mg, sirolimus 5 mg, with ketoconazole, n=6
  AUC(0-inf): 3140 ng·h/mL
[2]; 5 mg, sirolimus 5 mg, without ketoconazole, n=6
  AUC(0-inf): 676 ng·h/mL
[2]; 5 mg, Cmax, sirolimus 5 mg, with ketoconazole, n=6
  Cmax: 71.2 ng/mL
[2]; 5 mg, Cmax, sirolimus 5 mg, without ketoconazole, n=6
  Cmax: 25.8 ng/mL
[2]; 5 mg, T1/2, sirolimus 5 mg, with ketoconazole, n=6
  half-life: 57 h
[2]; 5 mg, T1/2, sirolimus 5 mg, without ketoconazole, n=6
  half-life: 35 h
[2]; 6 mg, sirolimus 6 mg, with ketoconazole, n=3
  AUC(0-inf): 2620 ng·h/mL
[2]; 6 mg, sirolimus 6 mg, without ketoconazole, n=3
  AUC(0-inf): 510 ng·h/mL
[2]; 6 mg, Cmax, sirolimus 6 mg, with ketoconazole, n=3
  Cmax: 74.6 ng/mL
[2]; 6 mg, Cmax, sirolimus 6 mg, without ketoconazole, n=3
  Cmax: 15 ng/mL
[2]; 6 mg, T1/2, sirolimus 6 mg, without ketoconazole, n=3
  half-life: 78 h
[2]; 8 mg, sirolimus 8 mg, with ketoconazole, n=1
  AUC(0-inf): 1620 ng·h/mL
[2]; 8 mg, sirolimus 8 mg, without ketoconazole, n=1
  AUC(0-inf): 420 ng·h/mL
[2]; 8 mg, Cmax, sirolimus 8 mg, with ketoconazole, n=1
  Cmax: 85.2 ng/mL
[2]; 8 mg, Cmax, sirolimus 8 mg, without ketoconazole, n=1
  Cmax: 25.2 ng/mL
[2]; 8 mg, T1/2, sirolimus 8 mg, with ketoconazole, n=1
  half-life: 34 h
[2]; 8 mg, T1/2, sirolimus 8 mg, without ketoconazole, n=1
  half-life: 18 h
[2]; 16 mg, sirolimus 16 mg, with ketoconazole, n=2
  AUC(0-inf): 5010 ng·h/mL
[2]; 16 mg, Cmax, sirolimus 16 mg, with ketoconazole, n=2
  Cmax: 123 ng/mL
[2]; 16 mg, T1/2, sirolimus 16 mg, with ketoconazole, n=2
  half-life: 32 h
[2]; [3]
  AUC: 2050 ng·h/mL
  Tmax: 2.2 h
[2]; [4]
  AUC: 3680 ng·h/mL
  Tmax: 2.3 h
[2]; 30 mg, Cmax [SD], sirolimus alone study, 4 hours apart (total 60 mg), N=5, mean
  Cmax: 32.9 ng/mL
[2]; 30 mg, Cmax [SD], sirolimus alone study, 24 hours apart (total 60 mg), N=3, mean
  Cmax: 83.9 ng/mL
[2]; [5]
  AUC: 3360 ng·h/mL
  Tmax: 2.1 h
[2]; 45 mg, Cmax [SD], sirolimus alone study, 24 hours apart (total 90 mg), N=2, mean
  Cmax: 42.8 ng/mL
[2]; sirolimus 1 mg, with ketoconazole, n=6
  CL/F: 1.2 L/h
[2]; sirolimus 1 mg, without ketoconazole, n=6
  CL/F: 10.3 L/h
[2]; sirolimus 2 mg, with ketoconazole, n=6
  CL/F: 1.8 L/h
[2]; sirolimus 2 mg, without ketoconazole, n=6
  CL/F: 9.5 L/h
[2]; sirolimus 3 mg, with ketoconazole, n=6
  CL/F: 1.6 L/h
[2]; sirolimus 3 mg, without ketoconazole, n=6
  CL/F: 8.0 L/h
[2]; sirolimus 4 mg, with ketoconazole, n=6
  CL/F: 2.1 L/h
[2]; sirolimus 4 mg, without ketoconazole, n=6
  CL/F: 10.0 L/h
[2]; sirolimus 5 mg, with ketoconazole, n=6
  CL/F: 2.8 L/h
[2]; sirolimus 5 mg, without ketoconazole, n=6
  CL/F: 9.0 L/h
[2]; sirolimus 6 mg, with ketoconazole, n=3
  CL/F: 2.6 L/h
[2]; sirolimus 6 mg, without ketoconazole, n=3
  CL/F: 15.6 L/h
[2]; sirolimus 8 mg, with ketoconazole, n=1
  CL/F: 4.9 L/h
[2]; sirolimus 8 mg, without ketoconazole, n=1
  CL/F: 19.1 L/h
[2]; sirolimus 15 mg, with grapefruit juice, n=5
  CL/F: 5.9 L/h
[2]; sirolimus 15 mg, without grapefruit juice, n=5
  CL/F: 20.5 L/h
[2]; sirolimus 16 mg, with ketoconazole, n=2
  CL/F: 3.2 L/h
[2]; sirolimus 16 mg, without ketoconazole, n=2
  CL/F: 11.2 L/h
[2]; sirolimus 20 mg, with grapefruit juice, n=5
  CL/F: 11.5 L/h
[2]; sirolimus 20 mg, without grapefruit juice, n=5
  CL/F: 36.9 L/h
[2]; sirolimus 25 mg, with grapefruit juice, n=4
  CL/F: 9.2 L/h
[2]; sirolimus 25 mg, without grapefruit juice, n=4
  CL/F: 32.6 L/h
[2]; sirolimus 30 mg, with grapefruit juice, n=5
  CL/F: 12.6 L/h
[2]; sirolimus 30 mg, without grapefruit juice, n=5
  CL/F: 18.7 L/h
[2]; sirolimus 35 mg, with grapefruit juice, n=8
  CL/F: 12.8 L/h
[2]; sirolimus 35 mg, without grapefruit juice, n=8
  CL/F: 29.4 L/h
[2]; sirolimus alone study, 30 mg, 4 hours apart (total 60 mg), N=5, mean
  CL/F [SD]: 19.786 [15.2] l/h
[2]; sirolimus alone study, 30 mg, 24 hours apart (total 60 mg), N=3, mean
  CL/F [SD]: 17.087 [2.90] l/h
[2]; sirolimus alone study, 45 mg, 24 hours apart (total 90 mg), N=2, mean
  CL/F [SD]: 26.842 [1.1] l/h
[2]; sirolimus alone study, dose cohort 10 mg, N=6, mean
  CL/F [SD]: 16.922 [6.08] l/h
[2]; sirolimus alone study, dose cohort 20 mg, N=7, mean
  CL/F [SD]: 18.736 [11.0] l/h
[2]; sirolimus alone study, dose cohort 30 mg, N=6, mean
  CL/F [SD]: 16.148 [10.4] l/h
[2]; sirolimus alone study, dose cohort 60 mg, N=8, mean
  CL/F [SD]: 19.588 [13.6] l/h
[2]; sirolimus plus grapefruit juice study
  Sirolimus dose at which target AUC of 3810 ng-hr/ml was achieved/observed: 25 mg
[2]; sirolimus plus ketoconazole study
  Sirolimus dose at which target AUC of 3810 ng-hr/ml was achieved: 16 mg
